Calls of active or inactive are those of the source.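 Rule for the calls, unless noted: active = viability at or below 30% in both replicate assays; inconclusive = viability at or below 30% in just one of the two assays; inactive = the rest.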
Experiments:
[1] = reducers of endogenous Her2 protein level, primary screen, SKBR3 breast tumor cells, AlphaScreen, ATP viability (AID 461;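 active = Her2 level under about 52% in both replicate screens, with viability over 70% of control, limit read from the data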;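 for Her2 level: lower value means less Her2 protein in the cells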;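 for viability: percent of carrier control wells set as 100% viability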); details: 18-24 h, measured here: SKBR3 viability, ATP luminescence, at 10 µM
[2] = molecular target: Receptor tyrosine-protein kinase erbB-2 (Homo sapiens) (UniProt P04626); assay: as above; details: 18-24 h, at 10 µM, stronger effect = lower value
[3] = SK-BR-3 cell growth inhibitors, pilot screen, 24 h, human (AID 572;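 active = viability at or below 10% of carrier control in both of two separate runs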;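 note: compound exposure lasted between 18 and 24 h rather than exactly 24 h; 100% = carrier-treated control wells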); details: SK-BR-3 viability, CellTiter-Glo luminescence, at 10 µM, stronger effect = lower value
[4] = HUVEC growth inhibition – cell-based, human, primary screen (AID 575); details: HUVEC proliferation, CellTiter-Glo luminescence, 72 h; at 10 µM; stronger effect = lower value;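 note: 100% = median of untreated cell wells with 0.1% DMSO on each plate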
How it was run: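 system = HUVEC primary cells | amount = 1250 cells/well | buffer or medium = supplemented EBM, 2% fetal bovine serum | dosing = single-point 10 µM, DMSO 0.1% final | times = 72 h compound incubation | detection = CTG luminescence | read-out = % viability relative to median vehicle-well signal on each plate | control set = vehicle and MePR control wells | format = collagen-coated 384-well format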

[5] = growth inhibitors of H69AR lung tumor, primary screen, human, duplicate replicates (AID 580;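 active = viability at or under a set limit in both replicates, limit being median viability minus 3 SD, cut at about 48% in these data, passing the limit was not always enough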;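 note: 100% = mean luminescence of untreated wells and 0% = no signal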); details: H69AR lung tumor cells viability, ATP luminescence, 72 h; at 10 µM; stronger effect = lower value
[6] = reversal of MRP1-mediated doxorubicin resistance, pilot screen, H69AR cells, doxorubicin co-treatment (AID 601;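 active = viability loss from added drug above about 55%, and viability with drug at most 40%, in both replicates, limit read from the data, passing the limit was not always enough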); details: CellTiter-Glo, 72 h, at 10 µM; for differential viability (reversal): stronger effect = higher value
[7] = 384-well plate pilot, post-Golgi transport modulator project, inhibition of yeast transport mutant growth (AID 636; in the data active = inhibition above about 31%); details: absorbance 615 nm, about 18 h, stronger effect = higher value
[8] = growth suppression of yeast trafficking mutant, preliminary HTS, modulators of trafficking downstream of Golgi apparatus project, 1536-format plate, OD 615 nm (AID 637; in the data active = inhibition above about 30%); details: yeast transport mutant growth, absorbance 615 nm, 18 h; stronger effect = higher value
[9] = H69AR cells + 2 uM doxorubicin, measured here: viability with 2 uM doxorubicin, stronger effect = lower value
[10] = H69AR cells, compound alone cytotoxicity

Sequence of Receptor tyrosine-protein kinase erbB-2 (Homo sapiens) (P04626 whole entry, looked up): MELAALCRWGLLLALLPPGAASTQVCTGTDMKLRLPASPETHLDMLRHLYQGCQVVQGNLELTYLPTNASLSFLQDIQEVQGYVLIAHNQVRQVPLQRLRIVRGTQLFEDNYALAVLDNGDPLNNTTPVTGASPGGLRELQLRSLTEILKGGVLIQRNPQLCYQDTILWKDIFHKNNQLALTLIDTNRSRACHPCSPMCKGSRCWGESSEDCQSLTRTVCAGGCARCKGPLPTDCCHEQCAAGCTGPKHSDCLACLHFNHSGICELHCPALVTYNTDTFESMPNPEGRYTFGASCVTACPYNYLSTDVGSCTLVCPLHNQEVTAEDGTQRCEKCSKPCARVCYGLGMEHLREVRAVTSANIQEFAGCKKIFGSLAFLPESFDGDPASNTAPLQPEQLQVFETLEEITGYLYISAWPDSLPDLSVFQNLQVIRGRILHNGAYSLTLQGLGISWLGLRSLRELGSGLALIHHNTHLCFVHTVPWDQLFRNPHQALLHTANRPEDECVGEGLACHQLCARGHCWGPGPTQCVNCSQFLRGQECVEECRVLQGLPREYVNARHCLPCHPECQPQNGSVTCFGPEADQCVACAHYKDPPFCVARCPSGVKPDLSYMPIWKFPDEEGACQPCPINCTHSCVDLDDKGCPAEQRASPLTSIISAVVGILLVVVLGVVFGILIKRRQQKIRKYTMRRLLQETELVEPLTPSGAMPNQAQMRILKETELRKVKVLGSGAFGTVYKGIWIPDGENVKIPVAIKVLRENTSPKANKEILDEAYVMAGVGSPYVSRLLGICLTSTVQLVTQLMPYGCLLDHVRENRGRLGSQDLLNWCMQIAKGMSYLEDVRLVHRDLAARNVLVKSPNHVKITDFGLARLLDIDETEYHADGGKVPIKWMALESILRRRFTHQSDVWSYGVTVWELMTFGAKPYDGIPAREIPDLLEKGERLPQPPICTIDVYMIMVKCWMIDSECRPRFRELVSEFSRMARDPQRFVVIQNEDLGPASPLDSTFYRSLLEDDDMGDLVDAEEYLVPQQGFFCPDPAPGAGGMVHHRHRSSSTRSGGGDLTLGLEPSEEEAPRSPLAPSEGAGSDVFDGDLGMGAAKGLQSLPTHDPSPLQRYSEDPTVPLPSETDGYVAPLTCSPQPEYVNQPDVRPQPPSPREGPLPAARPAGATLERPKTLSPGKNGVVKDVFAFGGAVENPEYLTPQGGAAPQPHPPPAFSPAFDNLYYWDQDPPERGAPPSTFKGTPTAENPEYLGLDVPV

SMILES	viability [1]	Her2 level [2]	viability [3]	viability [4]	viability [5]	differential viability (reversal) ([6]; H69AR cells + 2 uM doxorubicin)	viability [6, 9]	viability [6, 10]	inhibition [7]	inhibition [8]
COc1ccc(S(=O)(=O)Nc2ccc(S(=O)(=O)N3CCCCC3)cc2)cc1OC	92%	100% (inactive)	92% (inactive)	95.8% (inactive)	91.3% (inactive)	-3.68% (inactive)	94.9%	91.3%	0.13% (inactive)	-2% (inactive)
CCc1nccn1S(=O)(=O)c1ccc(C)c(C)c1	119%	92.5% (inactive)	119% (inactive)	96.7% (inactive)	99.6% (inactive)	12.7% (inactive)	86.9%	99.6%	-4.86% (inactive)	16.2% (inactive)
COCCn1c(C)cc(C(=O)COC(=O)c2n[nH]c3ccccc23)c1C	97.5%	84% (inactive)	97.5% (inactive)	92.5% (inactive)	81.3% (inactive)	-2.8% (inactive)	84.1%	81.3%	-8.24% (inactive)	0.98% (inactive)
O=C(/C=N/O)NCc1ccncc1	100%	94.5% (inactive)	100% (inactive)	102% (inactive)	108% (inactive)	7.88% (inactive)	100%	108%	-1.43% (inactive)	-3.81% (inactive)
O=C(Nc1nccs1)NC(C(F)(F)F)C(F)(F)F	104%	87.5% (inactive)	104% (inactive)	93% (inactive)	95.1% (inactive)	-0.09% (inactive)	95.1%	95.1%	-6.44% (inactive)	-0.16% (inactive)
CCCCN(C)Cc1c(C)[nH]c2c(Cl)cccc2c1=O	84.5%	87% (inactive)	84.5% (inactive)	96% (inactive)	90.6% (inactive)	13.7% (inactive)	76.9%	90.6%	-4.34% (inactive)	-2.06% (inactive)
CCOC(=O)CSc1nc2cccnc2n1-c1ccc(F)cc1	108%	117% (inactive)	108% (inactive)	103% (inactive)	102% (inactive)	9.83% (inactive)	92.4%	102%	-4.8% (inactive)	-8.1% (inactive)
COc1ccc2nc(SCC(=O)NC(C)C)[nH]c2c1	104%	106% (inactive)	104% (inactive)	102% (inactive)	96.4% (inactive)	4.97% (inactive)	91.4%	96.4%	3.25% (inactive)	-10.8% (inactive)
CCCc1nnc2n1N=C(c1ccc(OC)c(OC)c1)CS2	85%	80% (inactive)	85% (inactive)	68.7% (inactive)	69.9% (inactive)	3.1% (inactive)	66.8%	69.9%	-5.33% (inactive)	2.62% (inactive)
CC1(C)CC(=O)C(C=Nc2ccc3c(c2)OCO3)=C(O)C1	114%	113% (inactive)	114% (inactive)	79.2% (inactive)	75.5% (inactive)	-27.7% (inactive)	103%	75.5%	0% (inactive)	-4.33% (inactive)
CN(C)C(=O)N1CCC(C(=O)NC2CCCCCCC2)CC1	90%	112% (inactive)	90% (inactive)	105% (inactive)	92.9% (inactive)	-1.97% (inactive)	94.8%	92.9%	-3.21% (inactive)	7% (inactive)
O=C(NCC1COCCO1)C1CCN(S(=O)(=O)c2ccccc2)CC1 (stereo not given)	90%	119% (inactive)	90% (inactive)	106% (inactive)	109% (inactive)	10.3% (inactive)	99.2%	109%	1.2% (inactive)	-7.26% (inactive)
CC(NC(=O)CSc1n[nH]c(=O)n1C1CC1)C12CC3CC(CC(C3)C1)C2 (stereo not given)	91.5%	106% (inactive)	91.5% (inactive)	91.6% (inactive)	99.8% (inactive)	6.17% (inactive)	93.6%	99.8%	-4% (inactive)	-5.41% (inactive)
CCOC(=O)c1c(NC(=O)CSc2nc3c(c(=O)n(C)c(=O)n3C)n2C(C)C)sc(C)c1C	106%	94% (inactive)	106% (inactive)	91.4% (inactive)	89.9% (inactive)	-2.12% (inactive)	92.1%	89.9%	-0.53% (inactive)	-3.23% (inactive)
CCCn1c(N2CCN(CC(=O)Nc3ccc4c(c3)OCCO4)CC2)nc2ccccc21	88.5%	96% (inactive)	88.5% (inactive)	87.4% (inactive)	88.9% (inactive)	0.63% (inactive)	88.3%	88.9%	-6.18% (inactive)	4.59% (inactive)
COc1cccc2cc(C(=O)C3=C(O)C(=O)N(CCCN4CCOCC4)C3c3ccncc3)oc12 (stereo not given)	98%	142% (inactive)	98% (inactive)	110% (inactive)	96.8% (inactive)	-2.74% (inactive)	99.6%	96.8%	-5.19% (inactive)	-5.5% (inactive)

SMILES	viability [1]	Her2 level [2]	viability [3]	viability [4]	viability [5]	differential viability (reversal) ([6]; H69AR cells + 2 uM doxorubicin)	viability [6, 9]	viability [6, 10]	inhibition [7]	inhibition [8]
CCCCOc1ccc(NC(=O)Cn2c(=O)ccc3c(C)cc(C)nc32)cc1	102%	104% (inactive)	102% (inactive)	94.1% (inactive)	91.2% (inactive)	11.8% (inactive)	79.5%	91.2%	-3.55% (inactive)	-1.45% (inactive)
COc1cccc(NC(=O)CN2CCN(c3ccccc3F)CC2)c1	90%	88.5% (inactive)	90% (inactive)	107% (inactive)	94.9% (inactive)	1.8% (inactive)	93.1%	94.9%	-4.4% (inactive)	35.6% (active)
O=C(Nc1ccc2c(c1)OCCO2)c1ccco1	83%	106% (inactive)	83% (inactive)	78.7% (inactive)	86.5% (inactive)	6.8% (inactive)	79.7%	86.5%	2.47% (inactive)	-5.08% (inactive)
Cc1ccc2c(c1C)NC(C)CC2C (stereo not given)	100%	82% (inactive)	100% (inactive)	103% (inactive)	97.2% (inactive)	8.96% (inactive)	88.2%	97.2%	-0.39% (inactive)	-0.73% (inactive)
Cc1cc(NC(=O)CN2CCC(O)(c3cccc(F)c3)CC2)no1	97%	107% (inactive)	97% (inactive)	110% (inactive)	109% (inactive)	22.5% (inactive)	86.6%	109%	-0.27% (inactive)	-6.83% (inactive)
O=S(=O)(NCC1CCCO1)c1cc(Cl)ccc1Br (stereo not given)	87.5%	121% (inactive)	87.5% (inactive)	109% (inactive)	96.5% (inactive)	2.42% (inactive)	94.1%	96.5%	3.25% (inactive)	4% (inactive)
O=C(NCCCNC1CCCCC1)c1ccc(/C=N/O)nc1	84%	96% (inactive)	84% (inactive)	92.4% (inactive)	103% (inactive)	4.55% (inactive)	98.6%	103%	-0.91% (inactive)	-5.71% (inactive)
Cc1ccc(NC(=O)CCC(=O)OCC(F)(F)C(F)F)cc1	98%	106% (inactive)	98% (inactive)	117% (inactive)	103% (inactive)	-1.04% (inactive)	104%	103%	-0.65% (inactive)	-7.67% (inactive)
CCOC(=O)c1c(-c2ccc(C)o2)csc1NC(=O)COC(=O)c1cccs1	93%	87.5% (inactive)	93% (inactive)	69.3% (inactive)	84.4% (inactive)	5.23% (inactive)	79.2%	84.4%	1.3% (inactive)	-3.77% (inactive)
Cn1cnnc1SCC(=O)NCc1cccc(C(F)(F)F)c1	88%	97.5% (inactive)	88% (inactive)	102% (inactive)	94.3% (inactive)	0.52% (inactive)	93.8%	94.3%	-5.53% (inactive)	-1.43% (inactive)
COc1ccc(CN(C(=O)c2cccs2)c2nccs2)cc1OC	74%	68.5% (inactive)	74% (inactive)	90.4% (inactive)	94.6% (inactive)	-4.98% (inactive)	99.6%	94.6%	-4.46% (inactive)	-0.98% (inactive)
CCOC(=O)c1c(NC(=O)CSc2nnc(-c3ccc(OC)cc3)o2)sc2c1CCC2	88%	100% (inactive)	88% (inactive)	76.1% (inactive)	82.1% (inactive)	-8.29% (inactive)	90.4%	82.1%	-0.26% (inactive)	-1.77% (inactive)
O=C(Nc1ccccc1N1CCOCC1)c1ccc2ccccc2n1	90%	83.5% (inactive)	90% (inactive)	67.4% (inactive)	79.4% (inactive)	-12.4% (inactive)	91.9%	79.4%	-4.74% (inactive)	-2% (inactive)
CCC(=O)OCCn1c(=O)c2cc3c(=O)n(CCOC(=O)CC)c(=O)c3cc2c1=O	99%	135% (inactive)	99% (inactive)	98.3% (inactive)	87.2% (inactive)	-3.94% (inactive)	91.1%	87.2%	4.55% (inactive)	-4.83% (inactive)
O=C1CN=C(Nc2cccc(C(F)(F)F)c2)N1C1CCCC1	97%	119% (inactive)	97% (inactive)	101% (inactive)	82.5% (inactive)	-15.2% (inactive)	97.7%	82.5%	-3.33% (inactive)	-1.8% (inactive)
Cc1ccc(OC(=O)NC2CCS(=O)(=O)C2)cc1C (stereo not given)	108%	95% (inactive)	108% (inactive)	103% (inactive)	95.3% (inactive)	2.59% (inactive)	92.7%	95.3%	-2.11% (inactive)	6.23% (inactive)
